Calls of active or inactive are those of the source. The calls are words filed in the database; no cut-off is given here.
Key:
[1] = target: T1, Fibroblast growth factor receptor 2 (Homo sapiens, UniProt P21802); test: Inhibition of recombinant human FGFR2 using poly (Glu, Tyr) 4:1 as substrate after 60 mins by ELISA
How it was run: (§1)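 Purified recombinant kinases tested by ELISA on plates pre-coated with 20 µg/mL poly(Glu,Tyr) 4:1. Reaction run 60 min at 37 °C. Read-out: PY99 anti-phosphotyrosine antibody, HRP anti-mouse IgG and o-phenylenediamine/H2O2, with A490 measured. IC50 from inhibition curves, two independent experiments.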
Target sequence in this assay (P21802 whole entry): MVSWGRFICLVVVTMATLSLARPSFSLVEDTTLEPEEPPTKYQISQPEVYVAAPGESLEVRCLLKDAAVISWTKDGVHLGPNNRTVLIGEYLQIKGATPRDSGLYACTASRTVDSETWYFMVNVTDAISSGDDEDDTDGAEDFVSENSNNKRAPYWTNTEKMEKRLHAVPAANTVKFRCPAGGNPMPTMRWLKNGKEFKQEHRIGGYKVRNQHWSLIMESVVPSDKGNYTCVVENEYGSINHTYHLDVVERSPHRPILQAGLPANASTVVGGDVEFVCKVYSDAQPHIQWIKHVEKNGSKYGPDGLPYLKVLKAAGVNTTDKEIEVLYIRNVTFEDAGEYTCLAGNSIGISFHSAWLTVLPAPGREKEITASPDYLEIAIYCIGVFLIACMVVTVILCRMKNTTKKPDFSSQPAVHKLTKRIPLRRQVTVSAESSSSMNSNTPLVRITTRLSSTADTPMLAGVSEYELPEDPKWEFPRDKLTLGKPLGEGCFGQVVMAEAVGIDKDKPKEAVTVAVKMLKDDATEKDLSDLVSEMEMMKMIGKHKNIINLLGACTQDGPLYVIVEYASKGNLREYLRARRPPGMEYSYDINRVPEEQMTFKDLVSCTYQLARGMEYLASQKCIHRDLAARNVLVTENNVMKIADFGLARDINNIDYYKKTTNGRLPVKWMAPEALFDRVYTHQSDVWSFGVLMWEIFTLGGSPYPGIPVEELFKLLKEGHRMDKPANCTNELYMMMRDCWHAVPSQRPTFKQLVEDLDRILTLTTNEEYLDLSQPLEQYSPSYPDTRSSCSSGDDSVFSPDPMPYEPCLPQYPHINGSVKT

[2] = target: Platelet-derived growth factor receptor beta (Homo sapiens, UniProt P09619); test: Inhibition of recombinant human PDGFRbeta using poly (Glu, Tyr) 4:1 as substrate after 60 mins by ELISA; how it was run: as §1
[3] = target: T2, Receptor-type tyrosine-protein kinase FLT3 (Homo sapiens, UniProt P36888); test: Inhibition of recombinant human Flt3 using poly (Glu, Tyr) 4:1 as substrate after 60 mins by ELISA; how it was run: as §1
T2 sequence (P36888 whole entry): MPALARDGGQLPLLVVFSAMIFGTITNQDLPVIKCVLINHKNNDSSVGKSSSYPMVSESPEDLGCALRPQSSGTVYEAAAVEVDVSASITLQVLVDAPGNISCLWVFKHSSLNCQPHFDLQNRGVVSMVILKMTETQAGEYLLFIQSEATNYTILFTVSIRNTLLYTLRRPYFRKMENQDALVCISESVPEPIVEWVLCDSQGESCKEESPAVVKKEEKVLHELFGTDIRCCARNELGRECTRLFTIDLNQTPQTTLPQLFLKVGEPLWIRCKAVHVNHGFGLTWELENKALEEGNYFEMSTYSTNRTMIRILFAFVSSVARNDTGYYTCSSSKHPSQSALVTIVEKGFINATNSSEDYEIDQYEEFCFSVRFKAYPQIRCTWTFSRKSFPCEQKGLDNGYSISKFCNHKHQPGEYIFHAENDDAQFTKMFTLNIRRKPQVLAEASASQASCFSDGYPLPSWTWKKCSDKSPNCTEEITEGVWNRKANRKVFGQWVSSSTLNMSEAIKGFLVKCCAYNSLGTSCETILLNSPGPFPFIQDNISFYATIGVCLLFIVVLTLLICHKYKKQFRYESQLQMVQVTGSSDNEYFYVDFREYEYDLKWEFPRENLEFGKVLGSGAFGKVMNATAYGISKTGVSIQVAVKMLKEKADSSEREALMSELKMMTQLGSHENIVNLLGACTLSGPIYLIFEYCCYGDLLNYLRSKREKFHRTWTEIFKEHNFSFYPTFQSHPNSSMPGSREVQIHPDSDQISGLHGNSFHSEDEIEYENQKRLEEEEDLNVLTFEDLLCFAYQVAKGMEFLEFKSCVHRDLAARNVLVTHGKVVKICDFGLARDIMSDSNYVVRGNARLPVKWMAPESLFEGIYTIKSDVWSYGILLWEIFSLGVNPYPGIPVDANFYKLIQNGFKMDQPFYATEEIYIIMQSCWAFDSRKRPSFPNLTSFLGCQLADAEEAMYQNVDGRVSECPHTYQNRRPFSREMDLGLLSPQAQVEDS

[4] = target: Fibroblast growth factor receptor 1 (Homo sapiens, UniProt P11362); test: Inhibition of FGFR1 phosphorylation in human KG1 cells after 2 hrs by Western blot method; format: cell-based; settings: KG-1
How it was run: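 KG-1 cells treated at indicated concentrations for 2 h, then lysed in 1× SDS sample buffer. Lysates run on 10% SDS-PAGE, transferred to nitrocellulose, and probed for phospho-FGFR, PLCγ and Erk. Detection by enhanced chemiluminescence.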

[5] = target: T1, Fibroblast growth factor receptor 2; test: Inhibition of FGFR2 in human SNU15 cells assessed as reduction of ERK phosphorylation at 0.1 to 10 nM after 2 hrs by Western blot method; format: cell-based
Target sequence in this assay (P21802 22-821 limits assumed): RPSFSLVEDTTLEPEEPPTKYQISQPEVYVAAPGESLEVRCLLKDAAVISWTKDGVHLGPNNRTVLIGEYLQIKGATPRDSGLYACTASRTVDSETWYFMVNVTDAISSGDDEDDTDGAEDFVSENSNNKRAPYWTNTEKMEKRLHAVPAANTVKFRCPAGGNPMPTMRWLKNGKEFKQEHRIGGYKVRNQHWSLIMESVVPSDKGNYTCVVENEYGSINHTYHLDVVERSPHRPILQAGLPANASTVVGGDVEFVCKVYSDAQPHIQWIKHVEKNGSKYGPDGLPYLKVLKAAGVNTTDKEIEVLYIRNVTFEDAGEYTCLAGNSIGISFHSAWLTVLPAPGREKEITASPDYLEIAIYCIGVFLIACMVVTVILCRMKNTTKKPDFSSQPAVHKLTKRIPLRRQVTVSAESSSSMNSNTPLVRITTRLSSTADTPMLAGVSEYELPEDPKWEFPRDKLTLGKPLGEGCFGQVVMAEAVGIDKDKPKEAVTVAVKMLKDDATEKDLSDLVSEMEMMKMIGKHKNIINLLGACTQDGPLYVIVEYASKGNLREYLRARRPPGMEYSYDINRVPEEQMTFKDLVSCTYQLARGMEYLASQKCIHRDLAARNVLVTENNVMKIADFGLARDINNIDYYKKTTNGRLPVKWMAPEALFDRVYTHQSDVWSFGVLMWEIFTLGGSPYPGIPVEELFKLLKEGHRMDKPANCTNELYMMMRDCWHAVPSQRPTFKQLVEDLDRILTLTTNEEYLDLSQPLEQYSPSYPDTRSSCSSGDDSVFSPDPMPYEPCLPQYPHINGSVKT

Fibroblast growth factor receptor 1, sequence (P11362 22-822 limits assumed): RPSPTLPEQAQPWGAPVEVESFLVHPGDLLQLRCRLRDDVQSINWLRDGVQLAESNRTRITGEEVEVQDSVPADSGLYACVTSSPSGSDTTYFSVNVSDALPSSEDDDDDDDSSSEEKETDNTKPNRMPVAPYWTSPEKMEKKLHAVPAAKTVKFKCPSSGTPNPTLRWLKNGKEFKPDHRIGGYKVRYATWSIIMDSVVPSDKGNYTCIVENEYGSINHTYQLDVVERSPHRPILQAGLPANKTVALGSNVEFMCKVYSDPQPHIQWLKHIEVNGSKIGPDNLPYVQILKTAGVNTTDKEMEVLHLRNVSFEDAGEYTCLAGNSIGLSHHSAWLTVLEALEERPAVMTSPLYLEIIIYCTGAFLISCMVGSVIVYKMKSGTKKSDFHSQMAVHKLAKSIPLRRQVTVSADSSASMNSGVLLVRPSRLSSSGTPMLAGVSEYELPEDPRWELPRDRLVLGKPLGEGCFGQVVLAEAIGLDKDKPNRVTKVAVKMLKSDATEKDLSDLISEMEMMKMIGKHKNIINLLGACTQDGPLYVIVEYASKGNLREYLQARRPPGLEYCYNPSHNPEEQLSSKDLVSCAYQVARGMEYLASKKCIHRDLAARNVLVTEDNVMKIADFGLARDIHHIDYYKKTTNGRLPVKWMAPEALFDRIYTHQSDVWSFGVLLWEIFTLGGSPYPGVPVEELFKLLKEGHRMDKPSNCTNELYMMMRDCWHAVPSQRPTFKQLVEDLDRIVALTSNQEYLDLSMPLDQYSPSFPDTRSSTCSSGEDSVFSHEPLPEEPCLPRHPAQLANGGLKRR
Platelet-derived growth factor receptor beta, sequence (P09619 whole entry): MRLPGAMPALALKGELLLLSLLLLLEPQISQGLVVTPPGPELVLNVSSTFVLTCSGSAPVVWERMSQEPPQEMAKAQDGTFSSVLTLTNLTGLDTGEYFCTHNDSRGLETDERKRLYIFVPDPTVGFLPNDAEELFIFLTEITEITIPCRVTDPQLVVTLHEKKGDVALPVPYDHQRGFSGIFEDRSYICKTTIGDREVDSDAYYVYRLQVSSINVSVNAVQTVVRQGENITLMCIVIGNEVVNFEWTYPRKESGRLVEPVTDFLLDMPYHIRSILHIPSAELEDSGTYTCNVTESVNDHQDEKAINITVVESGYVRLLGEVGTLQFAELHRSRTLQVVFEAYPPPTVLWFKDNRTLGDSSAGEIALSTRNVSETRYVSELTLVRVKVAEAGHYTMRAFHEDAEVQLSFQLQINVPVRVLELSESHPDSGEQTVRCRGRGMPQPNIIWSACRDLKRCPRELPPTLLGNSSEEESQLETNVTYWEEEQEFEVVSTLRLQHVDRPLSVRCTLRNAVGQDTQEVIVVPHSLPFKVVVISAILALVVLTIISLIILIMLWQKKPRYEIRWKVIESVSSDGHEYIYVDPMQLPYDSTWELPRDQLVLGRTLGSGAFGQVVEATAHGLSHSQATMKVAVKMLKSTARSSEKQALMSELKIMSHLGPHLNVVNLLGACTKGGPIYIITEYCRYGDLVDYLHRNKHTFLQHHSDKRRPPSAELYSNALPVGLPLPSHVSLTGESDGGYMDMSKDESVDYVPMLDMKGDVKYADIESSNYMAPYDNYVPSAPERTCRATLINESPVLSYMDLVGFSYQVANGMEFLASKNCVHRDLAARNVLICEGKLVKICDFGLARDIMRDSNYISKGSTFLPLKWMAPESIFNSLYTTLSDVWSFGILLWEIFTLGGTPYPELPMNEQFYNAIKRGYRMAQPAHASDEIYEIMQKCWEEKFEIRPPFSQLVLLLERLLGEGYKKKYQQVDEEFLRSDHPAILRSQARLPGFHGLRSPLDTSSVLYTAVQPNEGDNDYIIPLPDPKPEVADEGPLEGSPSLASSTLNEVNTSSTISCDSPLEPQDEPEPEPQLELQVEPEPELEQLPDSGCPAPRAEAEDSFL

`C[C@@H](Oc1ccc2[nH]nc(-c3nc4cc(N5CCN(C)CC5)ccc4[nH]3)c2c1)c1c(Cl)cncc1Cl` gave an IC50 [1] of 0.002 µM, an IC50 [2] greater than 1 µM and an IC50 [3] greater than 0.1 µM. For the same molecule, the inhibition [4] was “Dose-dependent effect” and the inhibition [5] was “Active”.
